The record followed here is ChEMBL document CHEMBL1157553, “Synthesis of novel aminoglycosides via allylic azide rearrangement for investigating the significance of 2'-amino group” (2010).

Test [1] has as its system Klebsiella pneumoniae. Put plainly: Antibacterial activity against aminoglycoside-susceptible Klebsiella pneumoniae ATCC 13883 after 12 to 18 hrs. In kind it is functional. In outline: (§1)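 Broth microdilution MIC. Bacteria grown in Trypticase Soy broth at 35 °C for 1–2 h, then diluted with broth to an absorbance of 0.08–0.1 at 625 nm. This suspension was further diluted into broth and dispensed into 96-well plates containing 2-fold serial dilutions of compound. Plates were incubated 12–18 h at 35 °C. MIC is the lowest concentration inhibiting growth, repeated at least three times.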

Test [2] concerns Staphylococcus aureus. Put plainly: Antibacterial activity against aminoglycoside-susceptible Staphylococcus aureus ATCC 25923 after 12 to 18 hrs. It is filed as functional. The method, boiled down:
as §1

A further test relates to Pseudomonas aeruginosa. Put plainly: Antibacterial activity against aminoglycoside-resistant Pseudomonas aeruginosa ATCC 27853 after 12 to 18 hrs. In kind it is functional. In outline: (§2)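 Broth microdilution MIC. Bacteria grown in Trypticase Soy broth at 35 °C for 1–2 h, then adjusted to absorbance 0.08–0.1 at 625 nm. This suspension was diluted into 10 mL broth and dispensed into wells, and 2-fold serial dilutions of compound were added. Plates were incubated at 35 °C for 12–18 h. MIC was the lowest concentration inhibiting growth, with at least three repeats.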

A further test has as its system Escherichia coli. Put plainly: Antibacterial activity against aminoglycoside-susceptible Escherichia coli ATCC 25922 after 12 to 18 hrs. In kind it is functional. In outline:
as §1

For test [3], the system named is Klebsiella pneumoniae. Put plainly: Antibacterial activity against aminoglycoside-resistant Klebsiella pneumoniae ATCC 700603 after 12 to 18 hrs.
Test [4] deals with Staphylococcus aureus. Briefly: Antibacterial activity against aminoglycoside-resistant Staphylococcus aureus ATCC 33591 after 12 to 18 hrs. In kind it is functional. The method, boiled down:
as §2

Converted amounts (≈) assume the structure as drawn.

Broadly, the MIC is the smallest concentration in the dilution series that meets the test's criterion for growth inhibition. High values mean a need for much substance, low ones inhibition by little substance. `CCCCCCNC(=O)O[C@@H]1[C@@H](OC(=O)NCCCCCC)[C@H](N)C[C@H](N)[C@H]1O[C@@H]1CC[C@H](N)[C@@H](CN)O1`: the minimum inhibitory concentration (MIC) in the test with Klebsiella pneumoniae [1] was 4 µg/mL (≈ 7.34 µM); in the test on Staphylococcus aureus [2], 32 µg/mL (≈ 58.7 µM); with Pseudomonas aeruginosa, 16 µg/mL (≈ 29.4 µM); with Escherichia coli, 125 µg/mL (≈ 229 µM); with Klebsiella pneumoniae [3] it was no less than 250 µg/mL; against Staphylococcus aureus [4], 16 µg/mL (≈ 29.4 µM).

As for `NC[C@@H]1CC[C@@H](N)[C@@H](O[C@H]2[C@H](O)[C@@H](O[C@@H]3O[C@H](CO)[C@@H](O)[C@H](O)[C@H]3O)[C@H](N)C[C@@H]2N)O1`, the results for the MIC against Staphylococcus aureus [2] and against Escherichia coli were 125 µg/mL (≈ 276 µM) and 64 µg/mL (≈ 141 µM), respectively.

As for `NC[C@H]1O[C@H](O[C@H]2[C@H](O)[C@@H](O[C@@H]3O[C@H](CO)[C@@H](O)[C@H](O)[C@H]3O)[C@H](N)C[C@@H]2N)CC[C@@H]1N`, the MIC in the test on Staphylococcus aureus [2] and against Escherichia coli was no less than 250 µg/mL in each case.

With `C[C@H]1O[C@@H](O[C@@H]2[C@@H](O)[C@H](O[C@@H]3CC[C@H](N)[C@@H](CN)O3)[C@@H](N)C[C@H]2N)[C@H](O)[C@@H](N)[C@@H]1O`, the minimal inhibitory concentration (MIC) stood at 8 µg/mL (≈ 18.4 µM) against Staphylococcus aureus [2] and 16 µg/mL (≈ 36.7 µM) in the test with Escherichia coli.

For the compound `CCCCCCNC(=O)O[C@@H]1[C@@H](O)[C@H](O[C@H]2O[C@H](CN)[C@@H](O)[C@H](O)[C@H]2N)[C@@H](N)C[C@H]1N`, the MIC with Klebsiella pneumoniae [1] is 16 µg/mL (≈ 35.6 µM); against Pseudomonas aeruginosa it was 64 µg/mL (≈ 142 µM); in the test with Klebsiella pneumoniae [3] it was 125 µg/mL (≈ 278 µM); with Staphylococcus aureus [4], no less than 250 µg/mL.

With `CCCCCCNC(=O)O[C@@H]1[C@@H](O)[C@H](O[C@H]2O[C@H](CN)CC[C@H]2N)[C@@H](N)C[C@H]1N`, the MIC against Klebsiella pneumoniae [1] is 16 µg/mL (≈ 38.3 µM); in the test on Staphylococcus aureus [2], 125 µg/mL (≈ 299 µM); against Pseudomonas aeruginosa it was 16 µg/mL (≈ 38.3 µM); against Escherichia coli, no less than 250 µg/mL; against Klebsiella pneumoniae [3], 125 µg/mL (≈ 299 µM); against Staphylococcus aureus [4], 64 µg/mL (≈ 153 µM).

In the case of `CCCCCCNC(=O)O[C@@H]1[C@@H](O)[C@H](O[C@@H]2CC[C@H](N)[C@@H](CN)O2)[C@@H](N)C[C@H]1N`, the MIC was 16 µg/mL (≈ 38.3 µM) against Klebsiella pneumoniae [1]; 32 µg/mL (≈ 76.6 µM) in the test with Staphylococcus aureus [2]; 16 µg/mL (≈ 38.3 µM) against Pseudomonas aeruginosa; no less than 250 µg/mL in the test with Escherichia coli; no less than 250 µg/mL in the test on Klebsiella pneumoniae [3]; 64 µg/mL (≈ 153 µM) in the test on Staphylococcus aureus [4].

For the compound `C[C@H]1O[C@@H](O[C@@H]2[C@@H](O)[C@H](N)C[C@H](N)[C@H]2O[C@H]2O[C@H](CN)CC[C@H]2N)[C@@H](O)[C@@H](O)[C@@H]1N`, the MIC in the test with Staphylococcus aureus [2] is 4 µg/mL (≈ 9.18 µM); with Escherichia coli, 16 µg/mL (≈ 36.7 µM).

As to `NC[C@H]1O[C@H](O[C@H]2[C@H](O)[C@@H](O)[C@H](N)C[C@@H]2N)CC[C@@H]1N`, the MIC was 64 µg/mL (≈ 220 µM) with Staphylococcus aureus [2] and no less than 250 µg/mL with Escherichia coli.

Take `CCCCCCNC(=O)O[C@@H]1[C@@H](OC(=O)NCCCCCC)[C@H](N)C[C@H](N)[C@H]1O[C@H]1O[C@H](CN)[C@@H](O)[C@H](O)[C@H]1N`: the MIC against Klebsiella pneumoniae [1] was found to be 32 µg/mL (≈ 55.5 µM); in the test on Pseudomonas aeruginosa, 125 µg/mL (≈ 217 µM); with Klebsiella pneumoniae [3], 125 µg/mL (≈ 217 µM); in the test on Staphylococcus aureus [4], 125 µg/mL (≈ 217 µM).

As to `C[C@H]1O[C@@H](O[C@@H]2[C@@H](O)[C@H](N)C[C@H](N)[C@H]2O[C@@H]2CC[C@H](N)[C@@H](CN)O2)[C@@H](O)[C@@H](O)[C@@H]1N`, the MIC in the test on Staphylococcus aureus [2] and against Escherichia coli was 125 µg/mL (≈ 287 µM) in each case.

Turning to `NC[C@@H]1CC[C@@H](N)[C@@H](O[C@H]2[C@H](O)[C@@H](O[C@@H]3OC[C@@H](O)[C@H](N)[C@H]3O)[C@H](N)C[C@@H]2N)O1`, the MIC is 2 µg/mL (≈ 4.75 µM) in the test with Staphylococcus aureus [2] and 4 µg/mL (≈ 9.49 µM) with Escherichia coli.

With `NC[C@@H]1O[C@H](O[C@H]2[C@@H](O)[C@H](O[C@@H]3[C@@H](O)[C@H](N)C[C@H](N)[C@H]3O[C@H]3O[C@H](CN)[C@@H](O)[C@H](O)[C@H]3N)O[C@@H]2CO)[C@H](N)[C@@H](O)[C@@H]1O` [FRAMYCETIN], the MIC against Staphylococcus aureus [2] is 1 µg/mL (≈ 1.63 µM); against Escherichia coli, 4 µg/mL (≈ 6.51 µM).

For the compound `NC[C@@H]1CC[C@@H](N)[C@@H](O[C@H]2[C@H](O)[C@@H](O)[C@H](N)C[C@@H]2N)O1` [GENTAMINE C1A], the MIC in the test on Staphylococcus aureus [2] was 16 µg/mL (≈ 55.1 µM); against Escherichia coli, 32 µg/mL (≈ 110 µM).

In the case of `NC[C@H]1O[C@H](O[C@H]2[C@H](O)[C@@H](O[C@H]3O[C@H](CO)[C@@H](O)[C@H](N)[C@H]3O)[C@H](N)C[C@@H]2N)[C@H](O)[C@@H](O)[C@@H]1O` [KANAMYCIN], the MIC was determined as 2 µg/mL (≈ 4.13 µM) with Staphylococcus aureus [2] and 4 µg/mL (≈ 8.26 µM) against Escherichia coli.

As for `NC[C@H]1O[C@H](O[C@H]2[C@H](O)[C@@H](O)[C@H](N)C[C@@H]2N)[C@H](N)[C@@H](O)[C@@H]1O` [NEAMINE], the MIC in the test with Klebsiella pneumoniae [1] stood at 2 µg/mL (≈ 6.2 µM); against Staphylococcus aureus [2], 4 µg/mL (≈ 12.4 µM); with Pseudomonas aeruginosa, 64 µg/mL (≈ 199 µM); in the test on Escherichia coli, 32 µg/mL (≈ 99.3 µM); with Klebsiella pneumoniae [3], 16 µg/mL (≈ 49.6 µM); in the test with Staphylococcus aureus [4], 125 µg/mL (≈ 388 µM).
